From ChEMBL document CHEMBL1130233, “N6-cyclopentyl-3'-substituted-xylofuranosyladenosines: a new class of non-xanthine adenosine A1 receptor antagonists” (J Med Chem, 1997) come the findings set out here.

The target of test [1] is T1, Adenosine receptor A1 (Rattus norvegicus) (UniProt P25099).
T1 sequence (whole entry): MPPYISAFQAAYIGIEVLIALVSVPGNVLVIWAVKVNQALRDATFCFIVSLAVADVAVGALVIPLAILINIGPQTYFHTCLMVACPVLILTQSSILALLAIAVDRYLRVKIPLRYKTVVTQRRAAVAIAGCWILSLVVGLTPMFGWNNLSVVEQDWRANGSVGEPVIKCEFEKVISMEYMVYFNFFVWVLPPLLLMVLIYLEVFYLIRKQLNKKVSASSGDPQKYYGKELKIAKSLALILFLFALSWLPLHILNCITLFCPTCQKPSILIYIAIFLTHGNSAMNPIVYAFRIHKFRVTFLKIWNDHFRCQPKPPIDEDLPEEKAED
Nature of the test: GTP shift ratio of the apparent Ki values in the presence and absence of GTP. In short, it runs like this: (§1)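 Rat cerebral cortex membranes were used for displacement of the tritiated antagonist [3H]DPCPX. Assays were run with and without 1 mM GTP, and Ki values were derived from the displacement data. GTP shift is the apparent Ki with GTP divided by the apparent Ki without GTP. There were three or four independent experiments, each in duplicate.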

Test [2] has as its target Adenosine receptor A2a (Rattus norvegicus, UniProt P30543). Nature of the test: Affinity for adenosine A2a receptor was determined on rat striatal membrane using [3H]-CGS- 21680 as radioligand. More on the design: species or system Striatum. In short, it runs like this: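 Rat striatal membranes were used for displacement of [3H]CGS 21680 as radioligand, and Ki values were derived from the displacement data. There were three or four independent experiments, each performed in duplicate.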

In test [3] the target is T2, Adenosine receptor A1 (Rattus norvegicus, UniProt P25099).
T2 sequence (P25099 whole entry): T1 sequence (whole entry)
Nature of the test: Affinity for adenosine A1 receptor was determined, in the presence of GTP in rat brain cortex. The class given is tissue-based. In short, it runs like this:
as §1

For test [4], the target named is T2, Adenosine receptor A1. Nature of the test: Affinity for adenosine A1 receptor was determined, in the absence of GTP in rat cortical membrane. It counts as cell membranes. In short, it runs like this:
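Rat cerebral cortex membranes were used for displacement of the tritiated antagonist [3H]DPCPX. GTP shift is the apparent Ki with GTP divided by the apparent Ki without GTP. There were three or four independent experiments, each in duplicate.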

The target in test [5] is Adenosine receptor A2a (Rattus norvegicus) (UniProt P30543). Nature of the test: Affinity for adenosine A2a receptor of rat striatal membrane using [3H]-CGS- 21680 at 10e-5 M. In short, it runs like this: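 On rat striatal membranes with [3H]CGS 21680 as radioligand, the value is the percentage of radioligand still bound to the receptor in the presence of 10⁻⁵ M test ligand.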
Adenosine receptor A2a (Rattus norvegicus), sequence (P30543 whole entry): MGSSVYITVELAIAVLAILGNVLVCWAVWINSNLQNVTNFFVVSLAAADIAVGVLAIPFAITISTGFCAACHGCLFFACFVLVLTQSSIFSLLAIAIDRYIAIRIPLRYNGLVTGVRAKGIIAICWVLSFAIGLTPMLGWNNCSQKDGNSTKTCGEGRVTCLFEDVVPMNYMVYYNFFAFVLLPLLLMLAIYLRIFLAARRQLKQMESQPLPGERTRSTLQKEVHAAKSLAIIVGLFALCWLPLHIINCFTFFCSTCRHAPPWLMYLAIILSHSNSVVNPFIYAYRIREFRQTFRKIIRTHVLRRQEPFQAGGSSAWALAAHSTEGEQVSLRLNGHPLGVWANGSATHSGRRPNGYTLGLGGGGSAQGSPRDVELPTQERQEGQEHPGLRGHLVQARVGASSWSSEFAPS

Adenosine receptor A2a, sequence (P30543 whole entry): as above

Broadly, the Ki is the dissociation constant of the complex between target and ligand, obtained from inhibition or displacement. In the case of `Nc1ncnc2c1ncn2[C@@H]1OC(CO)[C@H](NC(=O)c2ccccc2)[C@H]1O` (single isomer, unassigned), the Ratio in test [1] came out at 1.1. Besides, the Ki was determined as 2470 nM in test [2], 11100 nM in test [3] and 10900 nM in test [4].
`O=C(CCCCc1ccccc1)N[C@H]1C(CO)O[C@@H](n2cnc3c(NC4CCCC4)ncnc32)[C@@H]1O` (single isomer, unassigned): the Ratio in test [1] was determined as 0.83. Moreover, the Ki in test [2] turned out to be 4230 nM; in test [3] it was 200 nM; in test [4], 240 nM.
For the compound `Cc1ccc(C(=O)N[C@H]2C(CO)O[C@@H](n3cnc4c(NC5CCCC5)ncnc43)[C@@H]2O)cc1C` (single isomer, unassigned), the Ratio in test [1] is 0.73. The same compound displayed a Ki in test [2] of 3680 nM.
`O=C(CCCC1CCCCC1)N[C@H]1C(CO)OC(n2cnc3c(NC4CCCC4)ncnc32)C1O` (stereo partly drawn): the percent radioligand bound in test [5] is 74%. Also, in test [1], the Ratio is 0.8. Further, the Ki in test [3] came out at 150 nM; in test [4] it was 190 nM.
In the case of `O=C(N[C@H]1C(CO)O[C@@H](n2cnc3c(NC4CCCC4)ncnc32)[C@@H]1O)c1ccc([N+](=O)[O-])cc1` (single isomer, unassigned), in test [1], the Ratio amounted to 0.91. The Ki in test [2] came out at 6850 nM; in test [3], 740 nM; in test [4], 820 nM.
`Nc1ncnc2c1ncn2[C@@H]1OC(CO)[C@H](NC(=O)CCOc2ccccc2)[C@H]1O` (single isomer, unassigned): the Ratio in test [1] was 0.74. The Ki in test [2] came to 11800 nM; in test [3], 12600 nM.
As for `O=C(Cc1ccccc1)N[C@H]1C(CO)OC(n2cnc3c(NC4CCCC4)ncnc32)C1O` (stereo partly drawn), the percent radioligand bound in test [5] amounted to 50%. The Ratio in test [1] is 0.95. Further, the Ki came to 770 nM in test [3] and 850 nM in test [4].
Consider `O=C(CCc1ccccc1)N[C@H]1C(CO)O[C@@H](n2cnc3c(NC4CCCC4)ncnc32)[C@@H]1O` (single isomer, unassigned), for which, in test [1], the Ratio stood at 0.99. The inhibitory constant (Ki) in test [2] worked out at 7940 nM; in test [3], 350 nM; in test [4] it was 370 nM.
As for `OC[C@@H]1C[C@@H](O)[C@H](n2cnc3c(NC4CCCC4)ncnc32)O1`, in test [1], the Ratio came out at 4.3.
For `Nc1ncnc2c1ncn2[C@@H]1O[C@H](CO)C[C@H]1O`, in test [1], the Ratio was 2.1.
Regarding `O=C(N[C@H]1C(CO)O[C@@H](n2cnc3c(NC4CCCC4)ncnc32)[C@@H]1O)c1ccccc1` (single isomer, unassigned), the Ratio in test [1] came out at 0.8. This compound came in with a Ki in test [2] of 2760 nM.
On to `Cc1ccc(C(=O)N[C@H]2C(CO)OC(n3cnc4c(NC5CCCC5)ncnc43)C2O)cc1` (stereo partly drawn), for which, in test [1], the Ratio was 0.84. Moreover, the Ki amounted to 790 nM in test [2], 68 nM in test [3] and 83 nM in test [4].
Take `O=C(CCCc1ccccc1)N[C@H]1C(CO)O[C@@H](n2cnc3c(NC4CCCC4)ncnc32)[C@@H]1O` (single isomer, unassigned): in test [1], the Ratio turned out to be 0.94. Also, the Ki in test [2] worked out at 650 nM; in test [3], 100 nM; in test [4] it was 130 nM.
For the compound `Nc1ncnc2c1ncn2C1OC(CO)[C@H](NC(=O)CCCCc2ccccc2)C1O` (stereo partly drawn), the Ratio in test [1] was 0.73. In addition, the Ki was determined as 4660 nM in test [2], 5740 nM in test [3] and 7840 nM in test [4].
The corresponding values for `Nc1ncnc2c1ncn2[C@@H]1OC(CO)[C@H](NC(=O)CCCC2CCCCC2)[C@H]1O` (single isomer, unassigned) are 0.75, 1770 nM, 2680 nM and 3590 nM.
Take `O=C(N[C@H]1C(CO)O[C@@H](n2cnc3c(NC4CCCC4)ncnc32)[C@@H]1O)c1ccc(Cl)cc1` (single isomer, unassigned): the Ratio in test [1] turned out to be 0.87. Moreover, the results for the Ki in test [2], in test [3] and in test [4] were 580 nM, 81 nM and 110 nM, respectively.
In the case of `COc1ccc(C(=O)N[C@H]2C(CO)OC(n3cnc4c(NC5CCCC5)ncnc43)C2O)cc1` (stereo partly drawn), the Ratio in test [1] was 0.77. Also, the values for the Ki in test [2], in test [3] and in test [4] were 770 nM, 130 nM and 200 nM, respectively.
In the case of `O=C(N[C@H]1C(CO)O[C@@H](n2cnc3c(NC4CCCC4)ncnc32)[C@@H]1O)c1ccc(Cl)c(Cl)c1` (single isomer, unassigned), the Ratio in test [1] was determined as 0.73. Also, in test [2], the affinity corresponds to a Ki of 2020 nM.
`[N-]=[N+]=N[C@@H]1[C@@H](O)[C@H](n2cnc3c(NC4CCCC4)ncnc32)O[C@@H]1CO`: the Ratio in test [1] amounted to 1.4. The Ki in test [2] stood at 2410 nM; in test [3] it was 11200 nM; in test [4] it was 8470 nM.
